Results from different studies.
CA1: Carbonic anhydrase 1 (CA1, Homo sapiens, UniProt P00915)
ADRA2A: Alpha-2A adrenergic receptor (ADRA2A, Homo sapiens, UniProt P08913)
Protein phosphatase methylesterase 1: Protein phosphatase methylesterase 1 (Homo sapiens, UniProt Q9Y570)
SLC22A11: Solute carrier family 22 member 11 (SLC22A11, Homo sapiens, UniProt Q9NSA0)

| SMILES | target | assay | test system | conditions | quantity | value |
| --- | --- | --- | --- | --- | --- | --- |
| O=C(Nc1cccc(F)c1)Nc1ccc2c(c1)C=CCP(=O)(O)O2 | CA1 | enzyme activity, inhibitor, stopped-flow |  |  | Ki | > 10 µM |
| CCCCC1CNC2CCc3ccc(OC)cc3C12 (racemic) | ADRA2A | ligand displacement, radioligand |  |  | Ki | 0.26 µM |
| CC(=O)c1c(C)c2cnc(Nc3ccc(C4CCN(CCS(C)(=O)=O)CC4)cn3)nc2n(C2CCCC2)c1=O | Cytochrome P450 2C19 (CYP2C19, Homo sapiens, UniProt P33261) | enzyme activity, inhibitor | human, liver microsomes |  | IC50 | > 10 µM |
| COc1cc2c(cc1OC)CN(CCc1ccc(NC(=O)c3cccc4c(=O)c5cccc(OC)c5[nH]c34)cc1)CC2 | ADRA2A | cell-free assay |  |  | Ki | 1.37 µM |
| O=C(CP(=O)(Oc1ccccc1)Oc1ccccc1)N/N=C/c1ccncc1Br | Protein phosphatase methylesterase 1 | enzyme activity, inhibitor |  | lysate | IC50 | 7 µM |
| O=C(Nc1ccc2c(c1)C=CCP(=O)(O)O2)c1ccc2ccccc2c1 | CA1 | enzyme activity, inhibitor, stopped-flow |  |  | Ki | > 10 µM |
| O=P(Oc1ccccc1)(Oc1ccccc1)C(NCc1cncc2ccccc12)c1ccc(O)cc1 (stereo not drawn) | Protein phosphatase methylesterase 1 | enzyme activity, inhibitor |  | lysate | IC50 | 15.5 µM |
| N#Cc1c(Cl)c(Cl)c(Cl)c(C#N)c1Cl | SLC22A11 | transporter uptake, inhibitor |  |  | IC50 | 7.3 µM |
| O=C(Nc1ccc(C(F)(F)F)cc1)Nc1ccc2c(c1)C=CCP(=O)(O)O2 | CA1 | enzyme activity, inhibitor, stopped-flow |  |  | Ki | > 10 µM |
| CC[C@H](C)[C@H](NC(=O)[C@H](CCCCNC(=O)CN(CCNC(=O)CN(CCNC(=O)CN(CCNC(=O)CN(CCNC(=O)[C@H](CCCNC(=N)N)NC(C)=O)C(=O)Cn1ccc(N)nc1=O)C(=O)Cn1cnc2c(=O)[nH]c(N)nc21)C(=O)Cn1cnc2c(=O)[nH]c(N)nc21)C(=O)Cn1ccc(N)nc1=O)NC(=O)[C@H](C)NC(=O)[C@H](CCCNC(=N)N)NC(=O)[C@H](CCCCN)NC(=O)[C@H](CCC(N)=O)NC(=O)[C@H](CCC(N)=O)NC(=O)[C@H](CC(N)=O)NC(=O)[C@@H](NC(=O)[C@H](CC(C)C)NC(=O)[C@H](CC(N)=O)NC(=O)[C@@H]1CCCN1C(=O)[C@H](CC(=O)O)NC(=O)[C@H](CC(C)C)NC(=O)[C@H](C)NC(=O)[C@H](CS)NC(=O)[C@H](CCCC(=O)NCCN(CC(=O)NCCN(CC(=O)NCCN(CC(=O)NCCN(CC(N)=O)C(=O)Cn1cnc2c(=O)[nH]c(N)nc21)C(=O)Cn1ccc(N)nc1=O)C(=O)Cn1ccc(N)nc1=O)C(=O)Cn1cnc2c(=O)[nH]c(N)nc21)NC(=O)[C@H](Cc1c[nH]c2ccccc12)NC(=O)[C@H](Cc1ccc(O)cc1)NC(=O)[C@H](CCCNC(=N)N)NC(=O)[C@H](CC(N)=O)NC(=O)[C@H](CCCNC(=N)N)NC(=O)[C@H](CC1CCCCC1)NC(=O)[C@H](CCC(=O)O)NC(=O)[C@H](CCCCN)NC(=O)[C@H](CO)NC(=O)[C@H](Cc1ccccc1)NC(C)=O)[C@@H](C)O)C(=O)N[C@@H](CCCNC(=N)N)C(=O)N[C@@H](CO)C(=O)N[C@H](C(=O)N[C@@H](Cc1ccc(O)cc1)C(=O)N[C@@H](CCC(=O)O)C(=O)N[C@@H](CCC(=O)O)C(N)=O)[C@@H](C)CC | Receptor tyrosine-protein kinase erbB-2 (ERBB2, Homo sapiens, UniProt P04626) | binding, SPR |  |  | Kd | 0.00058 µM |
| NC(=S)N/N=C1/c2ccccc2[C@@H]2[C@H]1[C@@H](c1ccoc1)[C@H](C(=O)c1ccco1)[C@H]2c1ccoc1 | Carbonic anhydrase 2 (CA2, Homo sapiens, UniProt P00918) | enzyme activity, inhibitor, absorbance |  |  | IC50 | 0.748 µM |
| O=C(Nc1ccc2c(c1)C=CCP(=O)(O)O2)Nc1ccccc1Br | CA1 | enzyme activity, inhibitor, stopped-flow |  |  | Ki | > 10 µM |
| CC(C)C[C@H]1C(=O)N2CCC[C@H]2[C@]2(O)O[C@](NC(=O)[C@@H]3C=C4c5cccc6[nH]c(Br)c(c56)C[C@H]4N(C)C3)(C(C)C)C(=O)N12 | Synaptic vesicular amine transporter (SLC18A2, Homo sapiens, UniProt Q05940) | transporter uptake, inhibitor |  |  | IC50 | 4.85 µM |
| C[CH2][Hg][S]c1ccccc1C(=O)[O-].[Na+] | SLC22A11 | transporter uptake, inhibitor |  |  | IC50 | 5 µM |
| CCOC(=O)c1ccc(OC(=O)CCCCCN=C(N)N)cc1 | Tryptase gamma (Homo sapiens, UniProt Q9NRR2) | enzyme activity, inhibitor |  |  | IC50 | 1.99 µM |
